Source: PubChem BioAssay
Shown are actives, neighbours in structure and some others; about 3.5% of the full set was active somewhere.
MrgX1 allo act – positive allosteric modulators of MrgX1, primary screen, HEK293 cells, Fluo-4 calcium flux | B-score at 10 µM | FDSS; stronger effect = higher value | AID 588675, 2011 | hit rate 0.63% among 310,000;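 active means plate-corrected calcium response at least 3 library SD above typical, normal starting fluorescence, not activating the receptor alone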;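 further: compound read alongside a low EC10 to EC30 dose of BAM8-22 agonist; peak minus trough fluorescence over baseline measured at the second addition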
Target sequence (Q96LB2 whole entry, looked up): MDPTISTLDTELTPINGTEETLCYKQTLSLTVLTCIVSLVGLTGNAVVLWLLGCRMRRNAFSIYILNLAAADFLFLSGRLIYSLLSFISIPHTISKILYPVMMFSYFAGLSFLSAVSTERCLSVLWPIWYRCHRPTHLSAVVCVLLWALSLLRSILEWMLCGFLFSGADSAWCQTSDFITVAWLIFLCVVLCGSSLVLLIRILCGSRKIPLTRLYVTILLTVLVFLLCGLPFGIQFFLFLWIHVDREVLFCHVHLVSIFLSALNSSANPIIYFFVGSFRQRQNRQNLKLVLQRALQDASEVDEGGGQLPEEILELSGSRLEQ
RGS4 pot – RGS4 potentiators or activators, primary screen, cell-based, HEK293 M3R inducible RGS4, calcium flux; hit rate 0.92% among 310,000; carbachol calcium flux Fluo4; stronger effect = lower value; B-score at 10 µM; AID 463111, 2010;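 active means B-score of the integrated calcium signal more than 4 SD below the library mean, with starting fluorescence not abnormally high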;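 further: negative B-score means reduced calcium response which marks RGS4 activation or potentiation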
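System: HEK293 FlpIn-TREx cells, stable M3R, doxycycline-inducible RGS4. Timing: overnight RGS4 induction, 30 min dye load 37 °C, 20 min compound RT. Also added: carbachol, ECmax concentration. Measured by: Fluo4 fluorescence kinetic imaging of calcium. Evaluation: integrated calcium ratio converted to B score.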
RGS4 block – RGS4 inhibitors, primary screen, cell-based, HEK293 M3R inducible RGS4, calcium flux | Fluo-4 calcium flux; stronger effect = higher value; triggered by carbachol at its EC20 | B-score at 10 µM | hit rate 0.45% among 310,000 | AID 463165, 2010;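 active means B-score, a plate-corrected calcium signal, over three deviations above library mean, with baseline fluorescence within five deviations of library mean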;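 further: RGS4 expression induced by doxycycline in cells with stable M3 receptor; B-score is computed from the integrated fluorescence ratio over baseline after carbachol; higher B-score means a larger calcium signal and so more RGS4 inhibition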
Target sequence (P49798 whole entry, looked up): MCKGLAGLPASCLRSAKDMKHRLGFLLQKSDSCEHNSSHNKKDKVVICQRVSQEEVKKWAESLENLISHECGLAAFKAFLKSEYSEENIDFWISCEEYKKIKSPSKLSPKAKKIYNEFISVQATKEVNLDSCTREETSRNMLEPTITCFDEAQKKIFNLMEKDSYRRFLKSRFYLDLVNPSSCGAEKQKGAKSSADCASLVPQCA
MrgX1 antag – antagonists of human MrgX1 receptor, primary screen, HEK293 cells, Fluo-4 calcium flux; BAM8-22 antagonism; stronger effect = lower value; B-score at 10 µM; hit rate 1.3% among 310,000;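 active means calcium-response B-score plate-corrected more than 3 library SD below zero, starting fluorescence within 5 deviations, no agonist response on first addition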;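 further: peak minus trough fluorescence over baseline after final BAM8-22 challenge near maximal dose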
MrgX1 ag – agonists of human MrgX1 receptor, primary screen, HEK293 cells, Fluo-4 calcium flux. Mas-related G-protein coupled receptor member X1 (Homo sapiens), Q96LB2. Fluo-4 calcium fluorescence, agonist mode; stronger effect = higher value. B-score at 10 µM. hit rate 0.44% among 310,000. AID 588627, 2011;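 active means calcium response B-score plate-corrected fluorescence ratio at least 3 library SD, with starting fluorescence B-score inside 5 SD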
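System: HEK293 cells stably expressing human MrgX1 receptor; Dosing: test compound in the initial addition of three; Schedule: overnight plating, then 30 min 37 °C plus 30 min room-temperature dye loading; Detection: kinetic calcium dye fluorescence, Fluo-4 NW; Controls: per-plate positive and negative controls for Z′ factor.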
RGS4 act valid – reduced carbachol calcium response, RGS4-induced M3R cells, confirmation, RGS4 activator project, cell-based, HEK293 M3R/RGS4 inducible, calcium flux, duplicate. carbachol calcium flux Fluo4. inhibition, % at 10 µM. shares compounds with RGS4 pot. hit rate 89% among 1,100. AID 602282, 2012;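 active means inhibition above 3 SD of the buffer control wells, cut at about 41% in these data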;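 further: signal is the integrated peak-minus-minimum Fluo4 fluorescence over baseline ratio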
M3R Ca counter – activity in cells without induced RGS4 expression. HEK293 M3R non-induced RGS4, Fluo4 calcium flux; after carbachol challenge at its EC90. shares compounds with RGS4 pot. AID 602283. inhibition, % at 10 µM. hit rate 82% among 1,100;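 active means inhibition exceeding 3 SD of buffer-only control wells, cut at about 26% in these data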;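 further: percent drop in integrated peak-minus-baseline over baseline Fluo4 ratio after carbachol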
Large screens that a line does not name were inactive (follow-up assays come after a bar, where shown).

CN1C/C(=C\c2ccc(N3CCOCC3)cc2)C(=O)/C(=C/c2ccc(N3CCOCC3)cc2)C1	none
Cc1cc([N+](=O)[O-])nn1CC(=O)N/N=C/c1ccc(O)cc1O	none
CCCC(NC(=O)c1c(C)noc1C)C12CC3CC(CC(C3)C1)C2 (stereo not drawn)	none
Cc1nnc(C)c2c(C)n(-c3ccccc3N)c(C)c12	none
Cc1ccc(N=Cc2cc(Cl)cc(Cl)c2O)nc1	MrgX1 allo act 7.57
CCSc1nc2sc3c(c2c(=O)n1-c1ccccc1)CCN(C(C)C)C3	RGS4 pot -7.9 | RGS4 act valid 64 | M3R Ca counter inactive
COc1ccc(Oc2ccccc2/C=N/O)cc1	none
Cc1ccccc1C(=NCCCN(C)C)c1ccccc1C	RGS4 pot -9.35 | RGS4 act valid 87.5 | M3R Ca counter 55.8
O=C(c1ccc(Cl)c(NC2=NC3CS(=O)(=O)CC3S2)c1)N1CCN(c2ccccc2)CC1 (stereo not drawn)	none
COc1cc(C(c2c(O)nc(SC)[nH]c2=O)c2c(O)nc(SC)[nH]c2=O)cc(OC)c1OC	MrgX1 antag -4.68
NNc1cc([N+](=O)[O-])cc2c1C(=O)N(Cc1ccccc1)S2=O (stereo not drawn)	none
COc1cc(/C=N/c2oc(-c3ccccc3)cc2C#N)ccc1O	RGS4 pot -7.8 | RGS4 act valid inactive | M3R Ca counter inactive
Cc1ccc(C)c(NC(=O)C2CC=CCC2C(=O)O)c1 (stereo not drawn)	none
CC(Sc1nnc(-c2ccco2)n1C)C(=O)Nc1nccs1 (stereo not drawn)	none
O=C(CCC1CCCC1)NC1CCCCC1	none
S=C(NCC1CCCCC1)Nc1ccc(Oc2ccccc2)cc1	RGS4 pot -7.61 | RGS4 act valid 93.0 | M3R Ca counter 59.8
COc1ccc2cc3cc(C(=O)Nc4ccccc4N4CCN(C)CC4)oc3nc2c1	RGS4 pot -8.9 | RGS4 act valid 40 | M3R Ca counter inactive
COc1ccc(-c2cc(-c3nnc(COC(=O)c4ccc(O)cc4)o3)c3ccccc3n2)cc1OC	RGS4 pot -7.7 | RGS4 act valid 62 | M3R Ca counter inactive
O=C(c1ccc2c(=O)n3c(nc2c1)CCCCC3)N1CCN(C(c2ccccc2)c2ccccc2)CC1	RGS4 pot -7.7 | RGS4 act valid 93 | M3R Ca counter 92
O=C(NCCCC1CCCC1)C1CCC(=O)N(Cc2cccc(C(F)(F)F)c2)C1 (stereo not drawn)	none
CC(C)c1ccc(/C=N/NC(=O)c2c(Cl)cnn2C)cc1	none
CCN1C(=O)N/C(=C/c2ccc(C)o2)C1=O	none
COc1cccc(NC(=O)CN(C)C(=O)c2cc(-c3cccc(Br)c3)nc3ccccc23)c1	RGS4 pot -9.46 | RGS4 act valid 84.5 | M3R Ca counter 27.8
CCOc1ccc(C(=O)n2cc(C(=O)OC)c3ccccc32)cc1	RGS4 pot -8.55 | RGS4 act valid 69.0 | M3R Ca counter 83.8
CC(=O)Nc1ccccc1OCC(=O)c1cc(C)n(Cc2cccs2)c1C	MrgX1 ag 48
Fc1ccc(-n2nnnc2-c2cnc(-c3cccs3)nc2C(F)(F)F)cc1	RGS4 pot -9.72 | RGS4 act valid 73.5 | M3R Ca counter 44.3
CC(=O)Nc1ccc(NC(=S)Nc2ccc(Br)cc2)cc1	none
CC(=O)Nc1ccc(S(=O)(=O)Nc2nc3ccccc3nc2Nc2cccc(O)c2)cc1	none
Cc1cc2c(cc1S(=O)(=O)Nc1cccc(F)c1)n(C)c(=O)c(=O)n2C	none
CN1CCN(c2ncnc3c2c(-c2ccccc2)cn3-c2ccc(F)cc2)CC1	none
CN(Cc1ccc(F)cc1)C(=O)C(c1ccccc1)c1ccccc1	RGS4 pot -9.1 | RGS4 act valid 82 | M3R Ca counter 84
O=C(COc1ccc2c3c(c(=O)oc2c1)CCC3)Nc1ccccn1	none
Cc1ccccc1CC(=O)N1CCOCC1	none
COc1ccc(S(=O)(=O)/N=C2/NC(=O)/C(=C/c3ccco3)S2)cc1	MrgX1 allo act 7.5
CC1CCCN(CCOc2cccc(Oc3ccccc3)c2)C1 (stereo not drawn)	RGS4 pot -8.6 | RGS4 act valid 90 | M3R Ca counter 57
CCOC(=O)C1CCCN(c2oc(-c3ccc(OC)cc3)nc2C#N)C1 (stereo not drawn)	none
Nc1cc(=O)[nH]c(SCC(=O)Nc2ccc(Oc3ccccc3)cc2)n1	RGS4 pot -10.2 | RGS4 act valid inactive | M3R Ca counter inactive
Cc1ccc(N(C(=O)C2CCC(=O)N2)C2(C(=O)NC3CCCC3)CCCCC2)cc1 (stereo not drawn)	none
CCCc1nnc(NC(=O)CCC(=O)N2CCCCC2CC)s1 (stereo not drawn)	RGS4 pot -7.8 | RGS4 act valid inactive | M3R Ca counter inactive
O=c1c2cc(Br)ccc2nc2n1CCCCC2	RGS4 pot -8.9 | RGS4 act valid 80 | M3R Ca counter 30
CCOC(=O)c1[nH]ncc1CN1CCN(Cc2ccc(C)cc2)C(CCO)C1 (stereo not drawn)	none
COc1ccc(-c2nc3ccccn3c2NCc2ccc3c(c2)OCO3)cc1	RGS4 pot -8.62 | RGS4 act valid 60.5 | M3R Ca counter inactive
O=C(CSc1ccc(Cl)cc1)Nc1cccc(-c2nc3ncccc3o2)c1	RGS4 pot -8.7 | RGS4 act valid 92 | M3R Ca counter 92
COc1ccccc1OCC(=O)Nc1ccc(NC(=O)COc2ccccc2OC)cc1	none
Cc1cccc(N2CCN(C(=O)c3ccc(Cl)c(NC4=NC5CS(=O)(=O)CC5S4)c3)CC2C)c1 (stereo not drawn)	RGS4 pot -8.5 | RGS4 act valid inactive | M3R Ca counter inactive
Cc1ccc2c(c1)NC(=O)C(CC(=O)Nc1ccc(CN3CCC(C)CC3)cc1)O2 (stereo not drawn)	RGS4 pot -7.7 | RGS4 act valid 92 | M3R Ca counter 95
Clc1ccc(OCCCN2CCCC2)cc1Cl	none
O=C(CSc1nnc(-c2ccccc2Cl)o1)N1CCCC1	none
COc1ccc(/C=N/N2CCOCC2)cc1COc1ccc(Cl)cc1	none
